For 23 compounds, Ki and Activity results are on record in ChEMBL document CHEMBL1781938, “New 3-, 8-disubstituted pyrazolo[5,1-c][1,2,4]benzotriazines useful for studying the interaction with the HBp-3 area (hydrogen bond point area) in the benzodiazepine site on the γ-aminobutyric acid type A (GABAA) receptor” (Bioorg Med Chem, 2011).

Biological target in one assay: not listed separately
Nature of the assay: Displacement of [3H]Ro151788 from bovine GABA-A receptor. Set-up: species or system Bos taurus. In outline:
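Competition binding against [3H]flumazenil (Ro 15-1788) at the benzodiazepine site, using bovine cerebral cortex membranes diluted in 50 mM Tris–citrate pH 7.4. Protein was measured by the Lowry method. Each compound was run at six or more concentrations. Ki was derived only for compounds giving more than 80% inhibition of specific binding at 10 µM.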
Background: Loss of bound radioactivity is the signal in a displacement assay; it reports binding, not function.
In turn, `O=C(OCc1cccs1)c1cnn2c1n[n+]([O-])c1ccc(-c3ccco3)cc12` returned a Ki of 54.8 nM.

In the case of `[O-][n+]1nc2c(-c3ccc[nH]3)cnn2c2cc(-c3ccsc3)ccc21`, affinity was put at a Ki of 48.3 nM.

`COC(=O)c1cnn2c1n[n+]([O-])c1ccc(-c3ccc[nH]3)cc12` displayed a Ki of 14.9 nM.

Consider `O=C(c1ccco1)c1cnn2c1n[n+]([O-])c1ccc(-c3ccco3)cc12`, for which the Ki is 857 nM.

Turning to `[O-][n+]1nc2c(I)cnn2c2cc(-c3ccc[nH]3)ccc21`, the affinity corresponds to a Ki of 25 nM.

As to `COc1ccc(-c2ccc3c(c2)n2ncc(C(=O)OCc4cccs4)c2n[n+]3[O-])cc1`, the Ki was 29.4 nM.

In turn, `COc1ccc(-c2ccc3c(c2)n2ncc(C(=O)c4ccco4)c2n[n+]3[O-])cc1` showed a Ki of 239 nM.

Compound `CC(C)(C)OC(=O)n1cccc1-c1ccc2c(c1)n1ncc(C(=O)OCc3cccs3)c1n[n+]2[O-]` came in with a Ki of 395 nM.

As to `[O-][n+]1nc2c(I)cnn2c2cc(-c3cccs3)ccc21`, the Ki is 202 nM.

As to `[O-][n+]1nc2c(-c3ccsc3)cnn2c2cc(-c3ccccc3)ccc21`, the Ki is 642 nM.

As for `COc1ccc(-c2ccc3c(c2)n2ncc(-c4ccsc4)c2n[n+]3[O-])cc1`, the Ki stood at 817 nM.

On to `[O-][n+]1nc2c(I)cnn2c2cc(-c3ccccc3O)ccc21`, for which affinity was put at a Ki of 2480 nM.

For `O=C(c1ccco1)c1cnn2c1n[n+]([O-])c1ccc(-c3ccc[nH]3)cc12`, the Ki turned out to be 63 nM.

Compound `[O-][n+]1nc2c(I)cnn2c2cc(-c3ccsc3)ccc21` returned a Ki of 56 nM.

In turn, `[O-][n+]1nc2c(-c3ccco3)cnn2c2cc(-c3ccsc3)ccc21` came in with a Ki of 26.9 nM.

Turning to `[O-][n+]1nc2c(-c3ccsc3)cnn2c2cc(-c3ccc[nH]3)ccc21`, the affinity corresponds to a Ki of 19.4 nM.

Compound `[O-][n+]1nc2c(-c3ccsc3)cnn2c2cc(-c3cccs3)ccc21` had an inhibitory constant (Ki) of 370 nM.

Turning to `[O-][n+]1nc2c(I)cnn2c2cc(-c3ccco3)ccc21`, the Ki worked out at 190 nM.

For the compound `COc1ccc(-c2ccc3c(c2)n2ncc(I)c2n[n+]3[O-])cc1`, the Ki is 241 nM.

For the compound `[O-][n+]1nc2c(-c3ccsc3)cnn2c2cc(-c3ccco3)ccc21`, the Ki is 209 nM.

Regarding `COc1ccccc1-c1ccc2c(c1)n1ncc(I)c1n[n+]2[O-]`, the Ki was 305 nM.

In turn, `[O-][n+]1nc2c(-c3ccsc3)cnn2c2cc(-c3ccsc3)ccc21` yielded a Ki of 357 nM.

For the compound `[O-][n+]1nc2c(I)cnn2c2cc(-c3ccncc3)ccc21`, the Ki worked out at 2380 nM.

The species entered for a further assay is Bos taurus. Kind of assay: Displacement of [3H]Ro151788 from bovine GABA-A receptor at 10 uM. A digest of the protocol:
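Bovine cerebral cortex membranes diluted in 50 mM Tris–citrate buffer pH 7.4, with protein measured by Lowry. Specific binding of [3H]flumazenil (Ro 15-1788) was read as percent inhibition with test compound at a fixed 10 µM. Compounds inhibiting by more than 80% went on to Ki determination.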
Compound `O=C(OCc1cccs1)c1cnn2c1n[n+]([O-])c1ccc(-c3ccco3)cc12` came in with an Activity above 80%.

For `[O-][n+]1nc2c(-c3ccc[nH]3)cnn2c2cc(-c3ccsc3)ccc21`, the Activity was above 80%.

For `COC(=O)c1cnn2c1n[n+]([O-])c1ccc(-c3ccc[nH]3)cc12`, the Activity is above 80%.

Compound `O=C(c1ccco1)c1cnn2c1n[n+]([O-])c1ccc(-c3ccco3)cc12` gave an Activity above 80%.

`[O-][n+]1nc2c(I)cnn2c2cc(-c3ccc[nH]3)ccc21` registered an Activity above 80%.

`COc1ccc(-c2ccc3c(c2)n2ncc(C(=O)OCc4cccs4)c2n[n+]3[O-])cc1` registered an Activity above 80%.

Compound `COc1ccc(-c2ccc3c(c2)n2ncc(C(=O)c4ccco4)c2n[n+]3[O-])cc1` displayed an Activity above 80%.

As to `CC(C)(C)OC(=O)n1cccc1-c1ccc2c(c1)n1ncc(C(=O)OCc3cccs3)c1n[n+]2[O-]`, the Activity was above 80%.

In turn, `[O-][n+]1nc2c(I)cnn2c2cc(-c3cccs3)ccc21` showed an Activity above 80%.

Take `[O-][n+]1nc2c(-c3ccsc3)cnn2c2cc(-c3ccccc3)ccc21`: the Activity is above 80%.

As to `COc1ccc(-c2ccc3c(c2)n2ncc(-c4ccsc4)c2n[n+]3[O-])cc1`, the Activity was above 80%.

With `[O-][n+]1nc2c(I)cnn2c2cc(-c3ccccc3O)ccc21`, the Activity was above 80%.

In turn, `O=C(c1ccco1)c1cnn2c1n[n+]([O-])c1ccc(-c3ccc[nH]3)cc12` gave an Activity above 80%.

With `[O-][n+]1nc2c(I)cnn2c2cc(-c3ccsc3)ccc21`, the Activity is above 80%.

`[O-][n+]1nc2c(-c3ccco3)cnn2c2cc(-c3ccsc3)ccc21` came in with an Activity above 80%.

`[O-][n+]1nc2c(-c3ccsc3)cnn2c2cc(-c3ccc[nH]3)ccc21` had an Activity above 80%.

With `[O-][n+]1nc2c(-c3ccsc3)cnn2c2cc(-c3cccs3)ccc21`, the Activity was above 80%.

For `[O-][n+]1nc2c(I)cnn2c2cc(-c3ccco3)ccc21`, the Activity is above 80%.

For the compound `COc1ccc(-c2ccc3c(c2)n2ncc(I)c2n[n+]3[O-])cc1`, the Activity is above 80%.

`[O-][n+]1nc2c(-c3ccsc3)cnn2c2cc(-c3ccco3)ccc21` came in with an Activity above 80%.

In turn, `COc1ccccc1-c1ccc2c(c1)n1ncc(I)c1n[n+]2[O-]` came in with an Activity above 80%.

Compound `[O-][n+]1nc2c(-c3ccsc3)cnn2c2cc(-c3ccsc3)ccc21` displayed an Activity above 80%.

Regarding `[O-][n+]1nc2c(I)cnn2c2cc(-c3ccncc3)ccc21`, the Activity was above 80%.

As a reminder, the Ki is a measure of affinity in units of concentration, obtained from inhibition or displacement. A higher Ki goes with a looser hold on the target.
